Data published in ChEMBL document CHEMBL3870332, “Development of pharmacophore models for small molecules targeting RNA: Application to the RNA repeat expansion in myotonic dystrophy type 1” (Bioorg Med Chem Lett, 2016).
The source made the active and inactive calls. The rule behind the calls is not given here.

Assays:
[1] = tested on: HeLa; assay: Binding affinity to r(CUG)960 RNA (unknown origin) expressed in human HeLa cells co-expressing cTNT mini-gene assessed as reduction in deregulated cTNT exon5 alternative splicing at 100 uM measured after 20 to 24 hrs by RT-PCR analysis; format: cell-based
[2] = Binding affinity to biotinylated-r(CUG)12 RNA (unknown origin) assessed as disruption of r(CUG)12/His6-tagged MBNL1 complex at 50 uM incubated for 15 mins by TR-FRET assay
Outline: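 TR-FRET disruption of a preformed r(CUG)12–MBNL1 complex, method as described previously; each compound screened at a single 50 µM concentration.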

[3] = Cytotoxicity against human HeLa cells expressing DM1 assessed as reduction in cell viability at 100 uM measured after 24 hrs by WST-1 assay; format: toxicity, cell-based
[4] = Binding affinity to r(CUG)2 RNA (unknown origin) measured after 5 mins by fluorescence analysis
[5] = tested on: HeLa; assay: Binding affinity to r(CUG)960 RNA (unknown origin) expressed in human HeLa cells co-expressing cTNT mini-gene assessed as reduction in deregulated cTNT exon5 alternative splicing at 10 uM measured after 20 to 24 hrs by RT-PCR analysis; format: cell-based
[6] = Binding affinity to r(GC)20 RNA (unknown origin) measured after 5 mins by fluorescence analysis
[7] = Binding affinity to AT hairpin DNA (unknown origin) measured after 30 mins by fluorescence analysis
[8] = tested on: C2C12; assay: Binding affinity to r(CUG)800 RNA (unknown origin) expressed in mouse C2C12 cells assessed as increase in nucleocytoplasmic transport of mRNA at 12.5 to 50 uM measured after 20 to 24 hrs by luciferase reporter gene assay; format: cell-based
Outline: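 Run in C2C12 cells expressing a luciferase-encoding mRNA carrying 800 CUG repeats in the 3′ UTR. Nucleocytoplasmic export is read as luciferase turnover of a pro-luminescent substrate. Compounds tested at 50, 25 and 12.5 µM.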

[9] = Binding affinity to tRNA (unknown origin) measured after 30 mins by fluorescence analysis
[10] = tested on: C2C12; assay: Effect on luciferase expression in mouse C2C12 cells at 12.5 to 50 uM measured after 20 to 24 hrs by luminescence assay; format: functional, cell-based
Outline: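 Counterscreen in the same C2C12 luciferase line without CUG repeats, used to flag compounds that enhance luciferase translation non-specifically. Compounds tested at 50, 25 and 12.5 µM.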

[11] = tested on: HeLa; assay: Increase in DMPK transcript level in human HeLa cells co-expressing DM1/DMPK and cTNT mini-gene at 100 uM measured after 20 to 24 hrs by RT-qPCR method; format: functional, cell-based

## O=C(Nc1ccc(NC(=O)c2ccc(F)cc2)nc1)c1ccncc1
[1]
  Activity: Active
[2]
  Activity: > 20%
[3]
  Activity: Non-Toxic
[4]
  Kd: 4.6 µM
[5]
  Activity: Active
[6]
  Kd: > 30 µM
[7]
  Kd: > 50 µM
[8]
  Activity: Active
[9]
  Kd: > 50 µM

## Cc1c(C(=O)Nc2ccccn2)sc2nc(-c3ccccc3)cn12
[2]
  Activity: > 20%
[10]
  Activity: Active
[8]
  Activity: Active

## O=C(Nc1ccc2[nH]c(-c3ccc(F)cc3)nc2c1)c1ccncc1
[1]
  Activity: Active
[2]
  Activity: > 20%
[3]
  Activity: Non-Toxic
[8]
  Activity: Active

## O=C(Nc1ccccn1)c1cccc(OCc2cscn2)c1
[1]
  Activity: Active
[2]
  Activity: > 20%
[3]
  Activity: Non-Toxic
[11]
  Activity: Active
[5]
  Activity: Active
[8]
  Activity: Active

## O=C(Nc1ccc2c(c1)C(=O)N(c1ccccc1)C2=O)c1ccco1
[2]
  Activity: > 20%
[10]
  Activity: Active
[8]
  Activity: Active

## O=C(Nc1ccc(-c2nc3ccccc3[nH]2)cc1)c1cccnc1
[2]
  Activity: > 20%
[10]
  Activity: Active
[8]
  Activity: Active

## Nc1ccc(-c2nc3ccc(-c4nc5ccc(N)cc5[nH]4)cc3[nH]2)cc1
[2]
  Activity: > 20%
